How the values were obtained:
[1] = Ability to inhibit mouse alpha DNA polymerase
Procedure, shortened: (§1)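 Enzyme in 50% glycerol, 1 mM dithiothreitol, 0.5 M KCl and 50 mM Tris-HCl pH 7.5 was premixed with inhibitor in 100% Me2SO and held on ice 10 min. Cocktail (MnCl2, KCl, NaF, BSA, [3H]dGTP, poly(2'-O-methylcytidylic acid)·d(pG)12-18) was then added. Incubation was 45 min at 37 °C.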

DNA polymerase beta = DNA polymerase beta (Mus musculus, UniProt Q8K409); experiment: Ability to inhibit mouse beta DNA polymerase; procedure, shortened: as §1
Gag-Pol polyprotein = Gag-Pol polyprotein (Woolly monkey sarcoma virus, UniProt P03359); experiment: Ability to inhibit simian sarcoma virus reverse transcriptase
Procedure, shortened: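 Purified SSV-1 RNA-dependent DNA polymerase from 71 AP1 culture fluids, in 20% glycerol, 1 mM dithiothreitol, 1 mg/mL BSA and 50 mM Tris-HCl pH 7.5, was held 10 min on ice with inhibitor in Me2SO. Mn2+/[3H]dGTP cocktail with poly(2'-O-methylcytidylic acid)·d(pG)12-18 template was added, then 45 min at 37 °C. Background-corrected triplicate dose series; the 50% inhibition concentration was extrapolated.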

[2] = The logarithm of the reciprocal of the concentration which produces 50% inhibition of mammalian alpha DNA polymerase.
Procedure, shortened: (§2)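 Mammalian α or β DNA polymerase in 100 µL reaction: enzyme in 50% glycerol, 1 mM DTT, 0.5 M KCl, Tris-HCl pH 7.5; Me2SO compound; cocktail with MnCl2, NaF, [3H]dGTP, poly(2'-O-methylC)·d(pG)12-18 template. Compound added first, then enzyme, then cocktail; 45 min at 37 °C. Product radioactivity, background-corrected against Me2SO controls; 50% concentration from triplicate five-dose curves, 10^-3–10^-7 M, expressed as log(1/C).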

[3] = target: Gag-Pol polyprotein (Woolly monkey sarcoma virus) (UniProt P03359); experiment: Inhibition of simian sarcoma virus reverse transcriptase
Procedure, shortened: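 SSV-1 RNA-dependent DNA polymerase purified from tissue culture fluid of 71 AP1 cells. 50 µL reaction containing 20% glycerol, 1 mM DTT, BSA, Tris-HCl pH 7.5, MnCl2, KCl, NaF, [3H]dGTP and poly(2'-O-methylC)·d(pG)12-18. Compound in Me2SO is mixed with enzyme on ice for 10 min before the cocktail is added, then incubated 45 min at 37 °C. Radioactivity in product; 50% inhibitory concentration from triplicate dose–response curves spanning 10^-3 to 10^-7 M.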

[4] = Partition coefficient (logP); conditions: octanol/water, logP
[5] = target: DNA polymerase beta (Mus musculus) (UniProt Q8K409); experiment: The logarithm of the reciprocal of the concentration which produces 50% inhibition of mammalian beta DNA polymerase.; procedure, shortened: as §2

Chain of Gag-Pol polyprotein (P03359 642-1310 limits assumed): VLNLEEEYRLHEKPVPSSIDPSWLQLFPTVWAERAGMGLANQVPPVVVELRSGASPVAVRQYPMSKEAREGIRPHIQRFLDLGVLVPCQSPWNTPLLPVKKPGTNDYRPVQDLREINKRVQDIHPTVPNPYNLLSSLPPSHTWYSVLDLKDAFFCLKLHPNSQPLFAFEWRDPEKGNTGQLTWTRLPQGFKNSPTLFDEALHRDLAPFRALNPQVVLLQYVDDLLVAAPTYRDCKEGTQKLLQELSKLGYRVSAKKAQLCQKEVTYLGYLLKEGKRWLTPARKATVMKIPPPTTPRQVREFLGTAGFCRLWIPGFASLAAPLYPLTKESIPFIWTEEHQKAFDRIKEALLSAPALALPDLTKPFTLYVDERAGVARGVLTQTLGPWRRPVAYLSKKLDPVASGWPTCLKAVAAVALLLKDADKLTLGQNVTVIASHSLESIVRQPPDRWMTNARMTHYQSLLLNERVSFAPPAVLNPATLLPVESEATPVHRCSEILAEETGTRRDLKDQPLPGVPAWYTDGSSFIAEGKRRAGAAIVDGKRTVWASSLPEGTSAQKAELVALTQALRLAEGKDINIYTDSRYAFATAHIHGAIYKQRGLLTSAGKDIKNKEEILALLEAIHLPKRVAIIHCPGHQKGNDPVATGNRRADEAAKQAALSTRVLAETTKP
Chain of Gag-Pol polyprotein (Woolly monkey sarcoma virus) (P03359 whole entry): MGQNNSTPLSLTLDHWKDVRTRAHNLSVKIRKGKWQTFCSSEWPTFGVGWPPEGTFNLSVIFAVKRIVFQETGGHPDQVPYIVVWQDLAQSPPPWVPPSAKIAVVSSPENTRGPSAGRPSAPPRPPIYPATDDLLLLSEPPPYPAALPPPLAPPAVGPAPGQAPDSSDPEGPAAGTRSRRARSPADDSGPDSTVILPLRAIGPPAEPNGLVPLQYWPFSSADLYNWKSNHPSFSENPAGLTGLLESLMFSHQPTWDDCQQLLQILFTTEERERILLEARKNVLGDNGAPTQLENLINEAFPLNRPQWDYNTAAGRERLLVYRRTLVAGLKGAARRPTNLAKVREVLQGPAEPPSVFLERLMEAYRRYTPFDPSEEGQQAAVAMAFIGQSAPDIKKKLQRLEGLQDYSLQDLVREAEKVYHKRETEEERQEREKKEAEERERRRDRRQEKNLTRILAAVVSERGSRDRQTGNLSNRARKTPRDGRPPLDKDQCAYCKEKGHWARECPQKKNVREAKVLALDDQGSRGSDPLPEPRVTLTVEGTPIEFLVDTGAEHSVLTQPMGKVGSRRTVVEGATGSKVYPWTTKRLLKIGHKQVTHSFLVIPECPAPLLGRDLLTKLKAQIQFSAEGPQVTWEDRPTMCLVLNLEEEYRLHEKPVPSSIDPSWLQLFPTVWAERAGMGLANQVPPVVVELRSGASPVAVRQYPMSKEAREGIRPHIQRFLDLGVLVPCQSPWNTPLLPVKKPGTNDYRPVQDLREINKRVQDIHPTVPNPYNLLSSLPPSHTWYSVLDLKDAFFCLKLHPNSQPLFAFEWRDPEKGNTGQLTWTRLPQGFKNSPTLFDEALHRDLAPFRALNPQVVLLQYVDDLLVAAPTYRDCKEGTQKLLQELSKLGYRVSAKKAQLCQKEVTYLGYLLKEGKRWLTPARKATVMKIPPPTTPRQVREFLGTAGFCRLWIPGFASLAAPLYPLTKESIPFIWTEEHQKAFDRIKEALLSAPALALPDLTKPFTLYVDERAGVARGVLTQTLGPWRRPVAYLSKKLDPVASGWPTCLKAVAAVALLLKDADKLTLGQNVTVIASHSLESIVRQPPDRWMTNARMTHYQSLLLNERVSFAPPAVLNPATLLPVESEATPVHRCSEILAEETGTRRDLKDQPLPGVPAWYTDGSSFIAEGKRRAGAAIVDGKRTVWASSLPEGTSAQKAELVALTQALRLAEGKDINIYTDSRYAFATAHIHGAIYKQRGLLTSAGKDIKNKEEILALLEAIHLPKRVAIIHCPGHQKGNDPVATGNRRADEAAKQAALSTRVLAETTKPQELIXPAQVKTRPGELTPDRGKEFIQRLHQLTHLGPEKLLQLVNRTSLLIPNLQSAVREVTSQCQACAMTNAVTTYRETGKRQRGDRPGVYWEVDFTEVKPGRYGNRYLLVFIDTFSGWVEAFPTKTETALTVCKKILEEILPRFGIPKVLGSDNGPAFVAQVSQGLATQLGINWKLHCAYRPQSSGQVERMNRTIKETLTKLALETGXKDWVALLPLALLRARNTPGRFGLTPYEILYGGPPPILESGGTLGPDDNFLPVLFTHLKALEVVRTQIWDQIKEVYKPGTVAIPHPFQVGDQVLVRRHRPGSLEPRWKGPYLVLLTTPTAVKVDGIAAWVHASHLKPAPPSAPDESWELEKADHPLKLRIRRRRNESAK

Structure (SMILES) | IC50 [1] [M l-1] | IC50 (DNA polymerase beta; read-out: IC50) [µM] | IC50 (Gag-Pol polyprotein; read-out: IC50) [µM] | Log 1/C [2] | Log 1/C [3] | logP [4] | Log 1/C [5] | IC50 (DNA polymerase beta) [M l-1] | IC50 (Gag-Pol polyprotein) [M l-1]
COC1/C=C/OC2(C)Oc3c(C)c(O)c4c(O)c(c(/C=N/N5C(C)CN(Cc6ccccc6)CC5C)cc4c3C2=O)NC(=O)/C(C)=C\C=C\C(C)C(O)C(C)C(O)C(C)C(OC(C)=O)C1C (stereo unspecified) | 0.000038 | 21 | 12.5 | 4.42 | 4.9 | 4.28 | 4.68 |  | 
COC1/C=C/OC2(C)Oc3c(C)c(O)c4c(O)c(c(/C=N/OCCCc5ccccc5)cc4c3C2=O)NC(=O)/C(C)=C\C=C\C(C)C(O)C(C)C(O)C(C)C(OC(C)=O)C1C (stereo unspecified) | 0.000034 | 6.6 | 5.6 | 4.46 | 5.25 | 4.83 | 5.18 |  | 
COC1/C=C/OC2(C)Oc3c(C)c(O)c4c(O)c(c(/C=N/N5CCCCCCCCCC5)cc4c3C2=O)NC(=O)/C(C)=C\C=C\C(C)C(O)C(C)C(O)C(C)C(OC(C)=O)C1C (stereo unspecified) | 0.000031 | 22 | 6.6 | 4.51 | 5.18 | 4.05 | 4.65 |  | 

More lines, now with the values ahead:

IC50 [1] [M l-1] | IC50 (DNA polymerase beta; read-out: IC50) [µM] | IC50 (Gag-Pol polyprotein; read-out: IC50) [µM] | Log 1/C [2] | Log 1/C [3] | logP [4] | Log 1/C [5] | IC50 (DNA polymerase beta) [M l-1] | IC50 (Gag-Pol polyprotein) [M l-1] | Structure (SMILES)
0.00024 |  | 17 | 3.62 | 4.77 | 2.75 | 3.62 | 0.00024 |  | COC1/C=C/OC2(C)Oc3c(C)c(O)c4c(O)c(c(/C=N/N5CCCC5)cc4c3C2=O)NC(=O)/C(C)=C\C=C\C(C)C(O)C(C)C(O)C(C)C(OC(C)=O)C1C (stereo unspecified)
0.00006500000000000002 | 45 | 13.5 | 4.19 | 4.87 | 3.85 | 4.35 |  |  | CCCN(CCC)/N=C/c1cc2c3c4c(C)c(O)c2c(O)c1NC(=O)/C(C)=C\C=C\C(C)C(O)C(C)C(O)C(C)C(OC(C)=O)C(C)C(OC)/C=C/OC(C)(O4)C3=O (stereo unspecified)
0.000102 |  | 17 | 2.99 | 2.99 | 0.13 | 2.99 | 0.000104 |  | COC1/C=C/OC2(C)Oc3c(C)c(O)c4c(O)c(c(C=O)cc4c3C2=O)NC(=O)/C(C)=C\C=C\C(C)C(O)C(C)C(O)C(C)C(OC(C)=O)C1C (stereo unspecified)
0.003 |  |  | 2.52 | 2.84 | 1.76 | 2.38 | 0.0042 | 0.00145 | COC1/C=C/OC2(C)Oc3c(C)c(O)c4c(O)c(c(CN5CCNCC5)cc4c3C2=O)NC(=O)/C(C)=C\C=C\C(C)C(O)C(C)C(O)C(C)C(OC(C)=O)C1C (stereo unspecified)
0.001 |  | 40 | 3 | 4.4 | 1.55 | 3 | 0.0011 |  | CCN(CC)Cc1cc2c3c4c(C)c(O)c2c(O)c1NC(=O)/C(C)=C\C=C\C(C)C(O)C(C)C(O)C(C)C(OC(C)=O)C(C)C(OC)/C=C/OC(C)(O4)C3=O (stereo unspecified)
